By MIC is commonly meant the smallest concentration in the dilution series that meets the test's criterion for growth inhibition. Low readings indicate inhibition by little substance, high ones a need for much substance. Broadly, the pIC50 is the negative decadic logarithm of the IC50, by convention in mol/L. A low value points to a large IC50.

Structures are written as SMILES. pIC50: −log10 of the molar value. In brackets after ≈: the same amount, converted by molar mass. Activity calls are given as the source filed them.

Test [1] concerns Staphylococcus aureus. The test can be described thus: Antibiotic activity against methicillin-resistant Staphylococcus aureus isolate CAIRD148 by broth microdilution assay or Alamar blue dye based colorimetric assay. In kind it is functional. The method in brief:
(§1)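 Minimum inhibitory concentration (MIC) by broth microdilution following CLSI standards, with Alamar Blue as the colorimetric reporter. Test compounds were made up as 50 mM stocks in DMSO and serially diluted 2-fold in the test wells. The top final well concentration was 500 μM (500, 250, 125, 64, 32, 16, 8, 4, 2, 1 μM, etc.).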
Background: Broth dilution looks for growth in wells or tubes with falling amounts of substance.

In test [2] the test system is Staphylococcus aureus. Description: Antibiotic activity against methicillin-resistant Staphylococcus aureus isolate CAIRD116 by broth microdilution assay or Alamar blue dye based colorimetric assay. In kind it is functional. The method in brief: as §1
Test [3] has as its system Staphylococcus aureus. Description: Antibiotic activity against methicillin-resistant Staphylococcus aureus isolate CAIRD142 by broth microdilution assay or Alamar blue dye based colorimetric assay. In kind it is functional. The method in brief:
as §1

Another test deals with Stromelysin-1 (Homo sapiens, UniProt P08254). Description: Inhibition of MMP3 (unknown origin).
Chain of Stromelysin-1 (P08254 whole entry): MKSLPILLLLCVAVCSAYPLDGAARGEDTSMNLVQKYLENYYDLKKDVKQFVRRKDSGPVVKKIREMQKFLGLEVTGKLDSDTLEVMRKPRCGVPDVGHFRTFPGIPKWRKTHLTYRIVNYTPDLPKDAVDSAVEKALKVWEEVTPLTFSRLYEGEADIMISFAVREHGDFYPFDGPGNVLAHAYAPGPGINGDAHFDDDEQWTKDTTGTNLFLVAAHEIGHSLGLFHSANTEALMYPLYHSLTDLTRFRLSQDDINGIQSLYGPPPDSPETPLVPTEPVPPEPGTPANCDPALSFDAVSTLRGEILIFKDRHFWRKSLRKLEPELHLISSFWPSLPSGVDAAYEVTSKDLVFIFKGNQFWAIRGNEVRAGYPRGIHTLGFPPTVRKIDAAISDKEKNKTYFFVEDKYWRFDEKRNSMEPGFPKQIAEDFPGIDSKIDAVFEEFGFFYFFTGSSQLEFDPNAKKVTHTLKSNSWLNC
Test [4] deals with RPMI-8226. Description: Growth inhibition of human RPMI8226 cells at 10 uM incubated for 48 hrs by SRB assay. To be noted: RPMI-8226, 48 h, read-out: GI. In kind it is functional. (In general: In SRB staining, fixed cells bind dye roughly in proportion to their protein.)
Another test deals with Candida albicans. The test can be described thus: Antibiotic activity against Candida albicans by broth microdilution assay or Alamar blue dye based colorimetric assay. Type of test: functional.
Test [5] deals with Staphylococcus aureus. Description: Antibiotic activity against methicillin-resistant Staphylococcus aureus isolate NE277 by broth microdilution assay or Alamar blue dye based colorimetric assay. In kind it is functional. A digest of the protocol: as §1
A further test concerns Streptococcus pyogenes. The test can be described thus: Antibiotic activity against Streptococcus pyogenes by broth microdilution assay or Alamar blue dye based colorimetric assay. In kind it is functional. A digest of the protocol: (§2)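 Broth microdilution following CLSI standards, read colorimetrically with Alamar Blue. Test compounds were made as 50 mM stocks in DMSO, then serially diluted 2-fold in the test wells from a top final concentration of 500 μM (500, 250, 125, 64, 32 μM and lower). The MIC was taken from this dilution series.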

Another test concerns Bacillus subtilis. Description: Antibiotic activity against Bacillus subtilis by broth microdilution assay or Alamar blue dye based colorimetric assay. In kind it is functional. The method in brief: as §2
A further test concerns Nakaseomyces glabratus. Description: Antibiotic activity against Candida glabrata by broth microdilution assay or Alamar blue dye based colorimetric assay. Type of test: functional.
Test [6] has as its system Staphylococcus aureus. The test can be described thus: Antibiotic activity against Staphylococcus aureus 13709 by broth microdilution assay or Alamar blue dye based colorimetric assay. In kind it is functional. A digest of the protocol: as §2
The subject of a further test is Bacillus anthracis. Description: Antibiotic activity against Bacillus anthracis by broth microdilution assay or Alamar blue dye based colorimetric assay. In kind it is functional. The method in brief: as §1
The test system of test [7] is Ribosome. Description: Induction of ribosome stalling assessed as induction of stalling of ribosome at ermBL ORF at 50 uM by extension inhibition assay. A digest of the protocol:
(§3)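 Primer extension inhibition was run on an ermBL gene template following the published procedure. Erythromycin, josamycin and tylosin were included in the reaction as references at 50 μM. The test agent was present at 50 or 250 μM.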

A short description of test [8]: In-vitro inhibition of protein translation using pY71-sfGFP in PUREexpress in vitro protein synthesis system assessed as reduction in cell-free GFP protein translation at 50 uM measured every 20 mins for 2 hrs. In kind it is functional. The method in brief:
(§4)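 Cell-free transcription-translation reactions were programmed with the pY71-sfGFP plasmid. The antibiotic solution was dried at the bottom of the tube before the reaction components were added. Erythromycin, josamycin and tylosin served as references at a final 50 μM. Reactions were incubated at 37 °C, with GFP fluorescence (excitation 488 nm, emission 520 nm) read every 20 min for 2 h.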

In test [9] the test system is RPMI-8226. The test can be described thus: Cytotoxicity human RPMI8226 cells assessed as cell lethality at 10 uM incubated for 48 hrs by SRB assay. In kind it is functional. A digest of the protocol: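 Single-dose (10 μM) screen run by the NCI Developmental Therapeutics Program across its 60 cell-line panel. Read as percent growth inhibition.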
In a further test the test system is K562. Description: Growth inhibition of human K562 cells at 10 uM incubated for 48 hrs by SRB assay. Type of test: functional. To be noted: K562, 48 h, read-out: GI.
Test [10] has as its system Ribosome. Description: Induction of ribosome stalling (unknown origin) assessed as induction of stalling of ribosome at ermBL ORF at 250 uM by extension inhibition assay. A digest of the protocol: as §3
A short description of test [11]: In-vitro inhibition of protein translation using pY71-sfGFP in PUREexpress in vitro protein synthesis system assessed as reduction in cell-free GFP protein translation at 250 uM measured every 20 mins for 2 hrs. Type of test: functional. The method in brief:
as §4

For a further test, the system named is CCRF-CEM. The test can be described thus: Growth inhibition of human CCRF-CEM cells at 10 uM incubated for 48 hrs by SRB assay. In kind it is functional. To be noted: read-out: GI.

For the compound `C[C@H]1COc2c(N3CCN(C)CC3)c(F)cc3c(=O)c(C(=O)O)cn1c23.C[C@H]1COc2c(N3CCN(C)CC3)c(F)cc3c(=O)c(C(=O)O)cn1c23.O` [LEVOFLOXACIN], the MIC in the test on Staphylococcus aureus [1] is > 16 µg/mL; against Staphylococcus aureus [2], > 16 µg/mL; with Staphylococcus aureus [3], 0.25 µg/mL.

On to `C[C@@H]1CCCCCCCCC[C@H](OC(=O)CCC(=O)O)C(=O)/C=C/C(=O)O1`, for which the pIC50 on Stromelysin-1 was 4.30. Besides, in the test with RPMI-8226 [4], the inhibition of growth at 10 µM was determined as 48%. In addition, the MIC against Candida albicans was found to be 250 µM (≈ 95.6 µg/mL); with Staphylococcus aureus [5] it was 16 µM (≈ 6.12 µg/mL); in the test on Streptococcus pyogenes it was 125 µM (≈ 47.8 µg/mL); in the test with Bacillus subtilis it was 32 µM (≈ 12.2 µg/mL); in the test with Staphylococcus aureus [1], 16 µM; in the test on Staphylococcus aureus [2], 16 µM. Moreover, the MIC was found to be 125 µM (≈ 47.8 µg/mL) in the test with Nakaseomyces glabratus, 16 µM against Staphylococcus aureus [3], 8 µM (≈ 3.06 µg/mL) in the test on Staphylococcus aureus [6] and 16 µM (≈ 6.12 µg/mL) in the test on Bacillus anthracis.

`CC[C@H]1OC(=O)[C@H](C)[C@@H](O[C@H]2C[C@@](C)(OC)[C@@H](O)[C@H](C)O2)[C@H](C)[C@@H](O[C@@H]2O[C@H](C)C[C@H](N(C)C)[C@H]2O)[C@](C)(O)C[C@@H](C)C(=O)[C@H](C)[C@@H](O)[C@]1(C)O` [ERYTHROMYCIN]: the outcome in the test with Ribosome [7] was Active. For the same compound, the MIC against Staphylococcus aureus [1], against Staphylococcus aureus [2] and in the test with Staphylococcus aureus [3] was > 32 µg/mL each time. Also, the “translation inhibition (active/not active)” value in test [8] was “Active”.

Turning to `CO[C@@H]1[C@@H](O[C@@H]2O[C@H](C)[C@@H](O[C@H]3C[C@@](C)(O)[C@@H](OC(=O)CC(C)C)[C@H](C)O3)[C@H](N(C)C)[C@H]2O)[C@@H](CC=O)C[C@@H](C)[C@@H](O)/C=C/C=C/C[C@@H](C)OC(=O)C[C@H]1OC(C)=O`, the outcome with Ribosome [7] was Active. In test [8], the “translation inhibition (active/not active)” value is “Active”.

With `C[C@@H]1CCCCCCCCC[C@H](O)C(=O)C[C@@H](SC[C@@H](O)C(=O)O)C(=O)O1`, the Activity with RPMI-8226 [9] worked out at 2.4%. The pIC50 on Stromelysin-1 is 4.00. In addition, the outcome with Ribosome [7] and in the test with Ribosome [10] was inactive. Also, the inhibition of growth at 10 µM in the test on K562 is 85%. For the same compound, the MIC with Candida albicans stood at 64 µM (≈ 25.9 µg/mL); with Staphylococcus aureus [5], 2 µM (≈ 0.809 µg/mL); against Streptococcus pyogenes, 8 µM (≈ 3.24 µg/mL); against Bacillus subtilis it was 32 µM (≈ 12.9 µg/mL); with Staphylococcus aureus [1], 2 µM; in the test with Staphylococcus aureus [2], 2 µM. The minimum inhibitory concentration (MIC) against Nakaseomyces glabratus was 16 µM (≈ 6.47 µg/mL); in the test on Staphylococcus aureus [3] it was 4 µM; with Staphylococcus aureus [6] it was 2 µM (≈ 0.809 µg/mL); against Bacillus anthracis, 8 µM (≈ 3.24 µg/mL). For the same compound, the “translation inhibition (active/not active)” value in [8] is “inactive”. Also, the inhibition result in test [11] was “inactive”.

With `C[C@H]1OC(=O)/C=C/[C@@H](O)[C@@H](O)CCCCCCCC[C@@H]1O`, in the test on CCRF-CEM, the inhibition of growth at 10 µM worked out at 38%. The same compound gave a pIC50 at Stromelysin-1 of 3.82. Besides, the minimum inhibitory concentration (MIC) against Candida albicans is > 1000 µM; in the test with Streptococcus pyogenes, 500 µM (≈ 150 µg/mL); with Bacillus subtilis, > 1000 µM; in the test on Nakaseomyces glabratus it was > 1000 µM; against Staphylococcus aureus [6], 64 µM (≈ 19.2 µg/mL); in the test with Bacillus anthracis, 250 µM (≈ 75.1 µg/mL).

On to `Cc1nnc(SCC2=C(C(=O)O)N3C(=O)[C@@H](NC(=O)Cn4cnnn4)[C@H]3SC2)s1` [CEFAZOLIN], for which the MIC in the test on Staphylococcus aureus [1], in the test with Staphylococcus aureus [2] and against Staphylococcus aureus [3] was 256 µg/mL in each case.

As for `C[C@H]1c2cccc(O)c2C(=O)C2=C(O)[C@]3(O)C(=O)C(C(N)=O)=C(O)[C@@H](N(C)C)[C@@H]3[C@@H](O)[C@@H]21.O` [DOXYCYCLINE], the minimum inhibitory concentration (MIC) in the test on Staphylococcus aureus [1] amounted to 0.25 µg/mL; against Staphylococcus aureus [2], 8 µg/mL; in the test on Staphylococcus aureus [3] it was 16 µg/mL.

With `C[C@@H]1CC(O)CCCCCCC[C@H](OC(=O)CCC(=O)O)C(=O)/C=C/C(=O)O1` (some centres not stated), the minimal inhibitory concentration (MIC) was > 1000 µM in the test with Candida albicans; 125 µM (≈ 49.8 µg/mL) with Streptococcus pyogenes; 250 µM (≈ 99.6 µg/mL) in the test on Bacillus subtilis; > 1000 µM in the test with Nakaseomyces glabratus; 32 µM (≈ 12.8 µg/mL) in the test with Staphylococcus aureus [6]; 64 µM (≈ 25.5 µg/mL) with Bacillus anthracis.

Take `CCC[C@@H]1C[C@@H](C(=O)N[C@@H]([C@H]2O[C@H](SC)[C@H](O)[C@@H](O)[C@H]2O)[C@H](C)Cl)N(C)C1` [CLINDAMYCIN]: the MIC against Staphylococcus aureus [1], against Staphylococcus aureus [2] and against Staphylococcus aureus [3] was > 16 µg/mL throughout.

With `C[C@@H]1CCCCCCCCC[C@H](OC(=O)CCC(=O)O)C(=O)C[C@@H](SC[C@@H](O)C(=O)O)C(=O)O1`, the MIC is > 250 µM against Candida albicans; 16 µM (≈ 8.07 µg/mL) against Staphylococcus aureus [5]; 250 µM (≈ 126 µg/mL) against Streptococcus pyogenes; 64 µM (≈ 32.3 µg/mL) against Bacillus subtilis; 16 µM in the test on Staphylococcus aureus [1]; 32 µM with Staphylococcus aureus [2]. Also, the MIC against Nakaseomyces glabratus is 64 µM (≈ 32.3 µg/mL); against Staphylococcus aureus [3], 32 µM; with Staphylococcus aureus [6], 8 µM (≈ 4.04 µg/mL); in the test on Bacillus anthracis, 16 µM (≈ 8.07 µg/mL).

For the compound `CC[C@H]1OC(=O)C[C@@H](O)[C@H](C)[C@@H](O[C@@H]2O[C@H](C)[C@@H](O[C@H]3C[C@@](C)(O)[C@@H](O)[C@H](C)O3)[C@H](N(C)C)[C@H]2O)[C@@H](CC=O)C[C@@H](C)C(=O)/C=C/C(C)=C/[C@@H]1CO[C@@H]1O[C@H](C)[C@@H](O)[C@@H](OC)[C@H]1OC`, the outcome in the test with Ribosome [7] was Active. The “translation inhibition (active/not active)” value in test [8] was “Active”.

For the compound `C[C@H]1OC(=O)/C=C/C(=O)[C@@H](OC(=O)CCC(=O)O)CCCCCCCC[C@@H]1O`, the inhibition of growth at 10 µM in the test with CCRF-CEM was 48%; in the test on K562 it was 46%. Also, the MIC against Candida albicans worked out at 125 µM (≈ 49.8 µg/mL); in the test on Streptococcus pyogenes it was 64 µM (≈ 25.5 µg/mL); in the test on Bacillus subtilis it was 64 µM (≈ 25.5 µg/mL); against Nakaseomyces glabratus, 64 µM (≈ 25.5 µg/mL); with Staphylococcus aureus [6] it was 16 µM (≈ 6.38 µg/mL); in the test with Bacillus anthracis, 16 µM (≈ 6.38 µg/mL).

(Values after ChEMBL document CHEMBL4270487, “The Berkeleylactones, Antibiotic Macrolides from Fungal Coculture” (J Nat Prod, 2017).)
